Screening results deposited in PubChem by several laboratories.
An excerpt weighted towards active compounds, which were near 2.8% of everything screened.
p47phox inh: blocks human p47phox regulatory protein of NADPH oxidases; P14598; 0.53% of 220,000 active; inhibition, % at 24.7 µM; p47phox/p22phox peptide binding, fluorescence polarization, 2 h; AID 1274;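 also: 0% = p47phox with labelled peptide and 100% = labelled peptide alone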
Wee1 degr inh: blocks degradation of human Wee1 kinase; P30291; HeLa Luc-Wee1K328M stability, luciferase luminescence; 100% = proteasome inhibitor MG132 effect; reporter increase, % at 5 µM; 1.2% of 220,000 active; AID 1321;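 active = activation above the mean of all tested compounds plus 3 SD, set per screening run, cut at about 8.8% in these data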;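 also: cells exposed to compound for 20 h before luminescence read; 0% = DMSO alone and 100% = MG132 at 30 µM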
RBBP9 inh: human RBBP9 hydrolase inhibition. O75884. recombinant RBBP9, FP-Rh probe fluorescence polarization. inhibition, % at 7.94 µM. 0.2% of 220,000 active. AID 1515;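 active = inhibition above the campaign mean of all tested compounds plus 3 SD, cut at about 14% in these data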;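 also: plate controls were DMSO wells with RBBP9 for no effect and wells lacking RBBP9 protein for full effect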
Target sequence (O75884 whole entry, looked up): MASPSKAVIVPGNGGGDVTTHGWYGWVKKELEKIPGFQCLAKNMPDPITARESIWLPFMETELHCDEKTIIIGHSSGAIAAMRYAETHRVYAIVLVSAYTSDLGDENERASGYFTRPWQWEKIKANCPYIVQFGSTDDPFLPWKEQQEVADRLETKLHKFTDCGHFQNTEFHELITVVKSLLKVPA
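Measured by – fluorescence polarization · Test system – RBBP9 protein · Input – 2.5 µM RBBP9 dispensing solution, before mixing · Measure – percent inhibition from mP, scaled between DMSO and no-protein wells · Benchmarks – DMSO-treated enzyme wells and wells lacking RBBP9 · Times – preincubation 30 min plus labeling 45 min at 25 °C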
eIF4E-4G inh: blocks eIF4E binding to eIF4G; P63073+Q04637; TR-FRET eIF4E-eIF4GI(517-606) binding, 2 h; inhibition, % at 21.7 µM; 0.37% of 220,000 active; AID 782;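 also: 0% = full FRET control wells and 100% = background wells lacking eIF4GI fragment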
14-3-3 Bad inh: disrupts binding of bovine 14-3-3 zeta to phospho-Bad peptide; P63103; TR-FRET 14-3-3zeta/Dy647-pBad peptide displacement, 1 h; inhibition, % at 21.7 µM; 0.71% of 220,000 active;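 active = inhibition above about 70%, limit read from the data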;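 also: 0% = full 14-3-3 plus peptide FRET controls and 100% = background without 14-3-3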
Target sequence (P63103 whole entry, looked up): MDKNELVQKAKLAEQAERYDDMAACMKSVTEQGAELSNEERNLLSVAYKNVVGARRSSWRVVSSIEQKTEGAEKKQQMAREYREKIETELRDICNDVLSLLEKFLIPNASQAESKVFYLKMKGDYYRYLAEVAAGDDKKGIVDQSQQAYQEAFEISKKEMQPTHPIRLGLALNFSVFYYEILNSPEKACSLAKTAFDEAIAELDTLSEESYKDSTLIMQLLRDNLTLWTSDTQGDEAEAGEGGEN
Numbers without * were called inactive; · = no result given; [ ] = another dose, or the depositor's remark.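 The calls were made as follows, unless noted: active = inhibition above about 30% (limit read from the data); inactive = the rest.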

SMILES | p47phox inh | Wee1 degr inh | RBBP9 inh | eIF4E-4G inh | 14-3-3 Bad inh
CN(C)c1ccc(/C=C(\C#N)C(=O)c2ccccc2)cc1 | 52* | 9.3* | -11 | -6 | -14
CCn1c(Cc2c(C)[nH]c3ccccc23)nnc1SCC(=O)NCc1ccco1 | -2 | 1 | -5 | -3 | -12
CCN1CCN(CCNC(=O)c2ccc(/C=C3/Sc4ccccc4N(Cc4cccc(Cl)c4)C3=O)cc2)CC1 | 72* | 0 | -14 | 36* | 58
COc1cc(/C=N/NC(=O)c2cc(C)oc2C)ccc1O | 37* | 6 | 2 | 0 | -21
COc1ccc(/C=c2\s/c(=C(/C#N)C(=O)NCc3ccco3)n(-c3ccccc3)c2=O)cc1 | -31 | 2 | -5 | 2 | 8
O=C(OCCN1CCOCC1)C(c1ccccc1)c1ccccc1 | -10 | 1 | 0 | 0 | 20
COc1cccc(C(=O)Nc2cccc(-c3ccc4nncn4n3)c2)c1OC | -9 | 4 | -9 | -1 | -9
COc1cc(C2C(C#N)=C(N)N(c3cccnc3)C3=C2C(=O)CCC3)ccc1O (stereo unspecified) | -25 | 0 | -3 | 4 | -6
N/C(=N\OC(=O)Cc1ccc(-c2ccccc2)cc1)c1ccncc1 | 3 | 3 | -3 | 0 | 3
Cc1ccc(C(C(=O)NC(C)(C)C)N(Cc2cccs2)C(=O)c2ccc3c(c2)OCCO3)cc1 (stereo unspecified) | 52* | -1 | -2 | 7 | 1
CC(C)C[C@H](NC(=O)c1ccc(OC2CCN(C(=O)C3CC3)CC2)cc1)C(N)=O | -10 | 5 | 5 | 0 | -9
O=C(CSc1nnc(-c2ccccc2)n1-c1ccccc1)c1cccs1 | 35* | 0 | -7 | -67 | 1
Cc1ccc(OCc2nnc(SCC(=O)Nc3ncc(C)s3)o2)cc1 | -18 | 1 | -15 | -3 | 3
COc1cc(/C=N/NC(=O)C2c3ccccc3Oc3ccccc32)ccc1O | -19 | 2 | 8 | 41* | 33
O=C(Cc1ccccc1)Nn1cnc2ccccc21 | -5 | -1 | -11 | 4 | 78*
COc1ccc(-n2c(SC(CN3CCCCC3)CN3CCCC3=O)nc3ccccc3c2=O)cc1 (stereo unspecified) | -9 | 0 | -5 | 5 | 25
Cc1ccc(Cl)cc1NC(=O)COC(=O)c1ccc(COc2ccc3c(C)cc(=O)oc3c2)cc1 | -12 | -1 | -12 | 25 | 78*
CN(CC(O)COc1c(F)cc(Br)cc1F)C1CCCCC1 (stereo unspecified) | -4 | -2 | -3 | -22 | 9
CCN=C1SC(C(=O)Nc2cccc(Br)c2)CC(=O)N1CC (stereo unspecified) | -7 | 1 | -3 | 10 | 13
O=P(O)(COc1ccccc1)COc1ccccc1 | -10 | -1 | -7 | 2 | 72*
O=C(OCC(=O)N1CCCc2ccccc21)c1cccc(S(=O)(=O)N2CCc3ccccc32)c1 | -18 | -2 | 1 | -4 | -5
CN(c1ccccc1C(=O)N1CCN(c2ccccc2)CC1)S(C)(=O)=O | -6 | 8 | 2 | 6 | -2
CCCc1nc2ccc(NC(=O)NCCC(=O)OCC)cc2c(=O)n1Cc1ccc(Cl)cc1 | -1 | 2 | -9 | -3 | 9
O=C(NNC(=O)C1CCN(Cc2ccc(Cl)c(Cl)c2)CC1)c1cccs1 | -1 | 1 | -4 | -1 | 2
Cc1ccc(Cl)c(OCCCCN(C)Cc2ccccc2)c1 | -1 | -3 | 1 | 4 | 77*
SMILES | p47phox inh | Wee1 degr inh | RBBP9 inh | eIF4E-4G inh | 14-3-3 Bad inh
O=C(Cn1sc2ccccc2c1=O)NC12CC3CC(CC(C3)C1)C2 | -4 | -1 | -11 | 41* | 44
Cc1ccccc1C(=O)OCCN(C)Cc1ccccc1 | 3 | -1 | 6 | -2 | 2
COC(=O)c1ccc(NC(=O)Cn2nc(C)cc2C)cc1 | -4 | 5 | -1 | 1 | -6
Cc1cccc(Nc2nc(-c3cccs3)cs2)n1 | -12 | 18* | -7 | -3 | -2
Nc1nc(NCc2ccco2)nc(N2CCN(Cc3ccccc3)CC2)c1[N+](=O)[O-] | -3 | -1 | -4 | -5 | 1
c1ccc(Nc2nc(-c3cccs3)cs2)nc1 | -6 | 9.8* | -6 | -1 | 2
CC(=O)N1CCc2cc(N=NC3=C(O)CCCC3=O)ccc21 | -51 | 0 | 2 | 1 | -10
COc1cc(NC(=O)COc2ccccc2[N+](=O)[O-])ccc1NC(=O)c1cccs1 | 52* | 6 | -14 | 15 | 74*
CC(=O)c1ccc(NC(=O)C(C)OC(=O)c2ccc3c(c2)nc(C)n3-c2ccccc2)cc1 (stereo unspecified) | -65 | 8.8* | -14 | -2 | 17
COc1ccc(-c2nnc(-c3cc4c(ccc5ccccc54)oc3=O)o2)cc1 | 32* | -1 | 1 | 4 | 72*
N=C1C(c2ccccc2)=C(O)CN1c1cccc(S(=O)(=O)NCc2ccco2)c1 | -9 | 9.2* | -5 | 2 | 1
Cc1cccc(OCCC(=O)NCC(=O)Nc2cccc(C)c2C)c1 | -8 | 1 | -10 | 7 | -15
Cc1ccc(C)c(CN2CCNC2=O)c1 | 137* | 3 | -2 | 5 | -8
O=C(Cc1cccs1)Nc1cccc(-c2ccc3nncn3n2)c1 | -10 | 1 | -2 | -5 | -9
Cc1ccc(-n2c(C(C)C)nc3oc4ccccc4c(=O)c3c2=O)cc1 | -4 | 10* | -5 | -6 | 7
COc1cccc(COc2ccccc2C2Nc3ccc(Br)cc3C(=O)N2NC(=O)c2ccncc2)c1 (stereo unspecified) | 0 | -1 | -9 | 2 | 5
O=C(CSc1nc2ccccc2c(=O)n1-c1ccccc1)N1CCCc2ccccc21 | -36 | -1 | 1 | -4 | 9
c1ccc(-c2nc(NCc3ccco3)c3oc4ccccc4c3n2)cc1 | -52 | 0 | -34 | -2 | 73*
CCOc1cc(C)c(S(=O)(=O)Nc2ccc3cn[nH]c3c2)cc1C | -6 | -1 | 3 | -7 | -10
CCOc1cc(CN2CCN(c3cccc(C(F)(F)F)c3)CC2)ccc1OC | 17 | -4 | 8 | -3 | 70*
CCOC(=O)N1CCN(C(=O)C2CCN(Cc3ccc(O)c(OCC)c3)CC2)CC1 | 2 | 0 | -7 | 2 | 0
Clc1ccc(-c2csc(N/N=C\c3cccnc3)n2)cc1 | 12 | -2 | -2 | 21 | 76*
CN(CCCOc1ccccc1Br)Cc1ccccc1 | -7 | -1 | 2 | 3 | 2
O=C(NN1C(=O)C2C(c3ccccc3)C=CC(c3ccccc3)C2C1=O)c1cccc(Br)c1 (stereo unspecified) | -14 | -3 | -21 | 1 | -3
COC(=O)C(C(=O)OC)c1ccccc1[N+](=O)[O-] | -8 | 0 | -6 | -8 | -2
O=C(NC1CCCCC1)N(Cc1nc2ccccc2c(=O)[nH]1)C1CCCC1 | 31* | -1 | 4 | · | ·
CCC(C)NC(=O)c1cc2cc3ccc(OC)cc3nc2s1 (stereo unspecified) | 3 | 9.0* | -7 | 4 | 4
